Screens: PubChem, several laboratories
PABP1 MLLE inh – blocks PAM2 peptide binding to the PABP1 MLLE domain; actives 0.36% (n = 360,000); GST-MLLE / FITC-PAM2 fluorescence polarization; inhibition, % at 20 µM; P11940; in the data active means inhibition above about 35%, passing the limit was not always enough;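 further: plate controls were DMSO wells with GST-MLLE for no effect and wells lacking GST-MLLE protein for full effect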
eIF4E-4G inh – blocks eIF4E binding to eIF4G; P63073+Q04637; AID 782; TR-FRET eIF4E-eIF4GI(517-606) binding, 2 h; inhibition, % at 21.7 µM; actives 0.37% (n = 220,000);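 active means inhibition above about 30%, limit read from the data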;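 further: 0% = full FRET control wells and 100% = background wells lacking eIF4GI fragment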
eIF4H FP inh – inhibitors of RNA binding by human eIF4H; eIF4H fluorescence polarization binding assay; inhibition, % at 35 µM; Q15056; actives 0.94% (n = 290,000);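 further: calls also rest on retests at 20 µM and on dose response follow-up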
SUMO HTRF inh – blocks human SUMOylation mediated by UBC9 | P63279 | HTRF SUMOylation assay, SAE1/SAE2 + UBC9, in vitro | inhibition, % at 35 µM | actives 0.36% (n = 290,000) | AID 2006; in the data active means inhibition above about 50%, passing the limit was not always enough; inconclusive means no clear call, values can overlap the other calls
core dimer inh – HCV core protein dimerization inhibition | inhibition, % at 5 µM | actives 0.33% (n = 300,000) | TR-FRET GST/Flag-core106 dimerization, 1536-well | AID 1899;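 active means inhibition above the mean of all tested compounds plus 3 SD, set per screening campaign, cut at about 45% in these data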
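Assay system – GST-tagged and Flag-tagged HCV core protein residues 1-106 · Quantity – core106 proteins, GST 13.5 nM and Flag 17 nM · Benchmarks – unlabelled core106 and no-GST-core106 wells · Read-out basis – percent inhibition of core106 dimerization signal · Detection – time-resolved FRET, ex 340 nm, em 617 and 671 nm · Schedule – 4 h at 22.5 °C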
PABP FP inh – PABP-poly(A) binding inhibition. P11940. PABP-poly(A) RNA binding, fluorescence polarization. calls only at 35 µM. actives 1% (n = 290,000);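 further: calls also rest on retests at 20 µM and on dose response follow-up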
Starred values were filed as active, the others as inactive; i = inactive; ? = inconclusive; / = no result shown; + = active, no number. In the library only some 1.8% were active in any assay of this set; here they are far more common. Unless noted, how the calls were made is not given here.

SMILES	PABP1 MLLE inh	eIF4E-4G inh	eIF4H FP inh	SUMO HTRF inh	core dimer inh	PABP FP inh
C/C(=N/N=C(\C)c1ccccc1O)c1ccccc1O	-11.7	/	85.9	?	-3.7	+
COc1cc(OC)c(OC)cc1CCC(C)NC(=O)Cc1ccccc1 (stereo not drawn)	10.3	/	-3.2	-4.6	-16.7	i
O=P(NC1CCCCC1)(c1ccccc1)c1ccccc1	-11.2	/	/	/	/	/
O=c1[nH]c(-[n+]2ccccc2)c(/C=N/N=C(\[O-])c2ccccc2)s1	21.1	-0.6	13.5	6.9	-1.6	i
CCOc1ccc2c(c1)C(NC(C)=O)C(=O)N2CCN1CCOCC1 (stereo not drawn)	3.4	/	-14.9	56.7*	/	i
O=C(NCc1ccccc1)c1cc(C2CCCCN2C(=O)c2ccccc2)on1 (stereo not drawn)	9.4	/	/	/	/	/
CCN(C[C@H]1N[C@@](C)(C(=O)OC)[C@H]2C(=O)N(C)C(=O)[C@@H]12)S(=O)(=O)c1ccc(-c2ccccc2)cc1	1.8	/	/	/	/	/
CCCc1cc(=O)oc2cc(C)c(CN3CCCC3)c(O)c12	-37.0	-0.8	79.9*	30.6	53.3*	+
Cc1cc(C2C(C#N)=C(N)SC(N)=C2C#N)c(C)s1	-53.8	-0.4	?	17.1	51.2*	?
c1ccc(-c2nn3c(Cn4nnc5ccccc54)nnc3s2)nc1	30.4	19.1	69.7*	20.0	15.0	i
CC(C)Cn1c(-c2ccco2)csc1=Nc1cccnc1	4.1	4.2	-3.9	12.9	50.1*	i
CSc1nc(N)nc(SCC(=O)c2ccc(C)cc2)c1C#N	-31.4	1.6	-11.3	-6.3	47.5*	i
Clc1nssc1=Nc1ccc(Br)cc1	9.1	51.0*	3.2	6.7	/	i
CC1=NN2C(=N)/C(=C\c3ccc(SCc4ccccc4)o3)C(=O)N=C2S1	5.4	/	?	32.5	2.1	+
O=C(CN1CCN(Cc2ccc3c(c2)OCO3)CC1)Nc1ccc2[nH]c(=O)[nH]c2c1	7.5	/	/	/	/	/
Cn1c(SCC(=O)O)nnc1-c1ccc2ncccc2c1	/	-3.5	-6.1	18.9	1.3	i
CCC(CNc1cc(OC)cc2cccnc12)NC1CCCCC1 (stereo not drawn)	93.5	-2.0	?	101.5*	15.8	?
CN(C)CCN1CCN(C2CN(CCc3ccccc3)S(=O)(=O)C2)CC1 (stereo not drawn)	11.5	/	/	/	/	/
Cn1cc(-c2cc(C(=O)O)on2)cn1	0.2	-6.0	-11.0	-1.0	2.5	i
CCn1c(SCC(=O)N/N=C/C(C)=C/c2ccco2)nnc1-c1ccccc1	-6.7	2.3	31.4	38.7	5.5	i
CC1OC(Oc2c(-c3cc(O)c(O)c(O)c3)oc3cc(O)cc(O)c3c2=O)C(O)C(O)C1O (stereo not drawn)	-18.1	-2.4	36.9	7.1	/	i
COc1ccc(CC(=O)Nc2nnc(C(C)C)s2)cc1	-4.7	46.5*	-10.1	3.8	/	i
CCOc1ccccc1NC(=O)C1=C(C)NC(=S)NC1c1cccs1 (stereo not drawn)	-120.9	-3.6	-1.9	-19.0	5.2	+
O=C(NCc1ccccn1)c1ccc(NS(=O)(=O)c2cccc(Cl)c2)cc1	-5.0	/	3.3	2.7	/	i
COC(=O)/C(C(C)=O)=C(\C=C\N(C)C)N(C)C	3.6	-7.9	1.5	16.3	-4.0	i
Nc1nc(Cl)nc2c1ncn2C1OCC(O)C(O)C1O (stereo not drawn)	-10.6	/	/	/	/	/
O=C(O)CCCN1C(=O)/C(=C\c2ccco2)SC1=S	25.6	-0.1	99.9*	38.6	/	+
Cc1cc[n+](-c2[nH]c(=O)sc2/C=N/N=C(\[O-])c2ccncc2)cc1C	29.1	/	29.6	-1.2	-12.3	i
O=C(NCc1cccc(CNC(=O)C(=O)NCc2ccco2)c1)C(=O)NCc1ccco1	-7.9	-1.2	54.9	29.9	47.0*	i
